Calls of active or inactive are those of the source.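 Rule for the calls, unless noted: active = inhibition at or above 50% at 10 µM; inactive = inhibition below 50%.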
Assays:
[1] = inhibitors of TNFa-induced NFkB p65 translocation, primary screen, imaging, HUVEC, MLSMR starter and 10KST1 sets (AID 438;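 active = inhibition above 20% together with a positive visual image hit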;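 note: compound added about 3h40 before a 20 min TNFalpha stimulation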;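 for inhibition: signal is the nuclear over cytoplasmic p65 intensity ratio per well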); conditions: HUVEC TNFa-induced p65 nuclear translocation; cell count: measured here: nuclei count (cytotoxicity indicator), at 2.08 µM; inhibition: at 2 µM, stronger effect = higher value, 0% TNFa-plus-vehicle, 100% no-TNFa wells
[2] = reduction of polyQ htt aggregates in cells – imaging, exon1htt(103Q)mCFP cells, high-content imaging, primary screen (AID 483;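 active = visual image review flags a hit and inhibition of aggregation exceeds 20%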;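 note: compound exposure lasted 3 days before fixation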;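 for nuclei count: percent of the per-plate median nuclei count of sample wells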); conditions: exon1htt(103Q)mCFP cell line, aggregate imaging, at 2 µM; inhibition of aggregation: stronger effect = higher value; nuclei count: measured here: cell count, toxicity
[3] = endothelial E-selectin expression blockers – imaging, HUVEC, immunofluorescence, MLSMR starter and 10KST1 sets, primary screen (AID 487;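 active = visually confirmed hit in the image check and inhibition above 20%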;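 for inhibition: signal is fraction of cell area covered by stained E-selectin grains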;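 for nuclei count: 100% = median nuclei count of all wells on the same plate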); conditions: HUVEC TNFalpha-induced E-selectin immunofluorescence imaging, at 2 µM; inhibition: stronger effect = higher value; nuclei count: measured here: cell number, toxicity
[4] = target: Voltage-gated potassium channel subunit beta-2 (Rattus norvegicus) (UniProt P62483); experiment: inhibitors of rat Kvbeta2 reductase activity – biochemical, NADPH fluorescence, primary screen (AID 622;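 active = fluorescence slope higher than the sample average by over 3 SD, cut at about -0.22 in these data, passing the limit was not always enough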;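 note: slope of raw intensity against log time taken from 70 to 1610 s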); conditions: recombinant KvBeta, 4-cyanobenzaldehyde reduction, at 10 µM, stronger effect = higher value
Sequence of Voltage-gated potassium channel subunit beta-2 (Rattus norvegicus) (P62483 whole entry, looked up): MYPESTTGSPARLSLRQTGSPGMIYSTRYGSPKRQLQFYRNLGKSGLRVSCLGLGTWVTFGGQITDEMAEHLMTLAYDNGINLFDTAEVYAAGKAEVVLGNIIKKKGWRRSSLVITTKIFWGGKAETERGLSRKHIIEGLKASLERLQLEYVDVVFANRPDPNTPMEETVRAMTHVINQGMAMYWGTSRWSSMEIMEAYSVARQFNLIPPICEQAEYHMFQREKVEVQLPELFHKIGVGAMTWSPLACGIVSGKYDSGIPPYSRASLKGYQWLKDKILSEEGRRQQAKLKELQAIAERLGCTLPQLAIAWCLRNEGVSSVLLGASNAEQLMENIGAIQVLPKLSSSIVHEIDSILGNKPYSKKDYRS

[5] = target: Voltage-gated potassium channel subunit beta-2 (Rattus norvegicus) (UniProt P62483); experiment: enhancers of rat Kvbeta2 NADPH turnover – biochemical, NADPH fluorescence, primary screen (AID 623;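 active = NADPH fluorescence slope more negative than the mean of all samples by about 3 SD, 99.7% confidence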;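 note: fluorescence intensity change per second fitted from 20 to 320 s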); conditions: Recombinant KvBeta, NADPH fluorescence decrease slope, 10 min; at 10 µM; stronger effect = lower value
[6] = target: Muscarinic acetylcholine receptor M4 (Homo sapiens) (UniProt P08173); experiment: M4-linked GIRK flux change, two-sided – cell-based, HEK293 M4/GIRK, thallium flux, BTC-AM, M4 allosteric agonist project, primary screen (AID 625;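 active = fluorescence slope after compound addition differing from the mean of all tested samples at 99.7% confidence, mostly higher but some lower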;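 note: thallium influx through GIRK channels coupled to M4 in HEK293 cells with BTC-AM dye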); conditions: at 10 µM, actives lie on both sides
Sequence of Muscarinic acetylcholine receptor M4 (Homo sapiens) (P08173 whole entry, looked up): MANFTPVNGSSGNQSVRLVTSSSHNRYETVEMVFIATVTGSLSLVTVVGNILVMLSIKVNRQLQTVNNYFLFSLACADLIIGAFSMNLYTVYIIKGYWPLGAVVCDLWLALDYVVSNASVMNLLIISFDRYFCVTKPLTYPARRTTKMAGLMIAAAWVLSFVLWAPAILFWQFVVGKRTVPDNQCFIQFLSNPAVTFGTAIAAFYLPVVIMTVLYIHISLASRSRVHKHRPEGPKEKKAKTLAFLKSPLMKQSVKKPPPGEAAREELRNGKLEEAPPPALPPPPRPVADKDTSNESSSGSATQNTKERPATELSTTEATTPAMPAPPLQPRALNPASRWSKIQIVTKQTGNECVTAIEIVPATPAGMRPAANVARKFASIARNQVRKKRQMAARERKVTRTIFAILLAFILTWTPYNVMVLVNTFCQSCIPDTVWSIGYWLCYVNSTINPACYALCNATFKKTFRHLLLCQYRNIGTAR
Outline: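 Material: M4/GIRK1/GIRK2 stable HEK293 cell line. Medium: pH 7.3 thallium assay buffer. Dosing: single compound concentration, 10 µM final. Schedule: 1 h dye loading, 2 min kinetic read. Measured by: kinetic fluorescence with BTC-AM dye. Read-out: post-addition slope, 15–24 s, of baseline-normalized fluorescence. Benchmarks: carbachol and DMSO controls.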

[7] = blockers of RIG-like receptor reporter activation – cell-based, Sendai virus stimulus, luciferase, 10K MLSCN set, TLR/RLR signaling modifier project, primary screen (AID 602276); conditions: HEK293 RL24 IRF3 luciferase reporter, at 10 µM, stronger effect = higher value;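 note: firefly luciferase from ISG56 promoter only with Renilla not read in this screen; 0% = Sendai virus plus DMSO and 100% = medium plus DMSO without virus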
[8] = TLR3 IRF3 reporter activation blockers – cell-based, poly I:C stimulus, luciferase, 10K MLSCN set, primary screen (AID 602277;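 active = inhibition of the reporter signal at or above 50%; inactive = inhibition below 50%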); conditions: HEK293-TLR3 RL24 IRF3 luciferase reporter, at 10 µM, stronger effect = higher value

Compound	cell count [1]	inhibition [1]	inhibition of aggregation [2]	nuclei count [2]	inhibition [3]	nuclei count [3]	fluorescence slope [4]	NADPH fluorescence slope [5]	fluorescence slope [6]	inhibition [7]	inhibition [8]
CCCCC(CC)C(=O)Nc1ccccc1C#N (stereo not drawn)	452	6% (inactive)	-12.4% (inactive)	106%	-63.4% (inactive)	118%	-0.419 (inactive)	-2e-05 (inactive)	0.00611 (inactive)	14.8% (inactive)	22.1% (inactive)
Cc1ccc(C)c(-n2c(Cc3cc(=O)[nH]c(=O)[nH]3)nnc2SCC(=O)NCc2ccco2)c1	254	-4.3% (inactive)	-32.9% (inactive)	74.4%	65.5% (active)	64%	-0.549 (inactive)	-6.1e-05 (inactive)	0.00457 (inactive)	-2% (inactive)	5.02% (inactive)
CCOc1cc(C)c(Cl)cc1S(=O)(=O)N(C)C	682	-14.7% (inactive)	-26.4% (inactive)	113%	-5.4% (inactive)	99.4%	-0.565 (inactive)	-5.1e-05 (inactive)	0.00578 (inactive)	20.4% (inactive)	22.4% (inactive)
CCCc1cc(=O)n2[nH]cnc2n1	285	11.4% (inactive)	-16% (inactive)	80%	-11.2% (inactive)	101%	-0.285 (inactive)	-1.5e-05 (inactive)	0.00663 (inactive)	11% (inactive)	19.9% (inactive)
CC(=O)OC(C(=O)NCc1ccco1)c1cccnc1 (stereo not drawn)	609	-36.2% (inactive)	-14.7% (inactive)	105%	-9.7% (inactive)	135%	-0.553 (inactive)	-7.1e-05 (inactive)	0.00644 (inactive)	13% (inactive)	15.9% (inactive)
CCOP(=O)(c1ccc(N(C)C)cc1)C(O)c1cc(OC)c(OC)c(OC)c1 (stereo not drawn)	713	-0.6% (inactive)	0% (inactive)	113%	10.2% (inactive)	103%	-0.455 (inactive)	-4.5e-05 (inactive)	0.00563 (inactive)	4.26% (inactive)	21% (inactive)
CCOC(=O)c1ccc(Oc2nc(NC)nc(OC)n2)cc1	635	6.8% (inactive)	-13.2% (inactive)	98.2%	-41.5% (inactive)	110%	-0.295 (inactive)	-1.6e-06 (inactive)	0.00677 (inactive)	-7.27% (inactive)	18.3% (inactive)
Cc1oc(-c2ccccc2)cc1C(N)=O	248	0% (inactive)	-1.4% (inactive)	66.5%	18.6% (inactive)	97.7%	-0.548 (inactive)	-1.8e-05 (inactive)	0.0055 (inactive)	15.1% (inactive)	3.48% (inactive)
O=C(NCCc1ccccc1)C1CCN(S(=O)(=O)N2CCC3(CC2)OCCO3)CC1	715	0.2% (inactive)	-7.7% (inactive)	111%	16.5% (inactive)	104%	-0.544 (inactive)	-4.5e-05 (inactive)	0.00522 (inactive)	21.6% (inactive)	20.5% (inactive)
COc1ccccc1-c1nc(C(F)(F)F)c(OC)o1	469	-3.3% (inactive)	-0.2% (inactive)	120%	-126% (inactive)	215%	-0.423 (inactive)	-9.3e-07 (inactive)	0.00491 (inactive)	21.1% (inactive)	11.8% (inactive)
CCN1CCN(Cc2c(C)[nH]c3ccc(OC)cc3c2=O)CC1	405	18.7% (inactive)	-19.4% (inactive)	99.3%	-241% (inactive)	113%	-0.57 (inactive)	-9e-05 (inactive)	0.00708 (inactive)	19.5% (inactive)	26.6% (inactive)
CCOc1ccccc1NC(=O)C1CCCN(C(=O)NCc2ccccc2)C1 (stereo not drawn)	684	-7.7% (inactive)	-15.4% (inactive)	114%	-96.5% (inactive)	106%	-0.448 (inactive)	8e-05 (inactive)	0.00645 (inactive)	5.61% (inactive)	-20.5% (inactive)
Cc1noc(C)c1S(=O)(=O)Nc1c(C)n(C)n(-c2ccccc2)c1=O	410	2.5% (inactive)	33.5% (inactive)	84.8%	-5.4% (inactive)	96%	-0.472 (inactive)	1.2e-05 (inactive)	0.00591 (inactive)	13.8% (inactive)	22.3% (inactive)
CCOCCCNc1ncnc2c1[nH]c1ccccc12	252	7.8% (inactive)	-7.5% (inactive)	72.9%	-49.2% (inactive)	109%	-0.513 (inactive)	-0.000137 (inactive)	0.00341 (inactive)	-24.7% (inactive)	-100% (inactive)
CC1=CC=CC2=NC(=O)CC(C)(C(=O)N(CC(=O)NC(C)C)C3CCCC3)N12 (stereo not drawn)	668	-4.9% (inactive)	-31.9% (inactive)	107%	71.9% (active)	102%	-0.405 (inactive)	6.3e-05 (inactive)	0.00619 (inactive)	4.96% (inactive)	6.2% (inactive)
Cc1cc2ncc(C(=O)Nc3ccccc3)c(C)n2n1	376	4.2% (inactive)	-9.1% (inactive)	101%	27.5% (inactive)	93.8%	-0.54 (inactive)	-1.5e-05 (inactive)	0.00501 (inactive)	1.55% (inactive)	-14.2% (inactive)
O=C(CSC1=NC(=O)C(Cc2ccccc2)C(=O)N1)NC1CCCCC1 (stereo not drawn)	605	-9.8% (inactive)	-13.9% (inactive)	104%	-11.4% (inactive)	108%	-0.558 (inactive)	-6.8e-05 (inactive)	0.0034 (inactive)	-10.2% (inactive)	-11.1% (inactive)
CCOC(=O)CNC(=O)CSc1ncnc2c1cnn2-c1ccccc1	564	-9.2% (inactive)	-10.3% (inactive)	113%	-69.6% (inactive)	118%	-0.562 (inactive)	3.9e-05 (inactive)	0.00493 (inactive)	7.97% (inactive)	8.26% (inactive)
Cc1nc(C)c(C(=O)C2=C(O)C(=O)N(CCN3CCOCC3)C2c2cccnc2)s1 (stereo not drawn)	256	-0.4% (inactive)	22.5% (inactive)	92.8%	-7.1% (inactive)	96.9%	-0.557 (inactive)	-0.000101 (inactive)	0.0026 (inactive)	17.2% (inactive)	22.7% (inactive)
COc1ccccc1N1CCN(C(=O)c2oc3cc(C)c(C)cc3c2C)CC1	355	1.3% (inactive)	-10.8% (inactive)	101%	-46.9% (inactive)	87.3%	-0.546 (inactive)	2.2e-05 (inactive)	0.00423 (inactive)	21.1% (inactive)	15% (inactive)
COC(=O)CN(c1ccc2c(c1)OCO2)S(C)(=O)=O	356	-0.3% (inactive)	17.1% (inactive)	81.1%	62.9% (inactive)	49.1%	-0.482 (inactive)	-2.7e-06 (inactive)	0.00639 (inactive)	8.14% (inactive)	8.67% (inactive)
Cc1ccc(S(=O)(=O)n2nc(OC(=O)c3ccco3)cc2N)cc1	512	-8.3% (inactive)	-12% (inactive)	115%	-8.9% (inactive)	150%	-0.554 (inactive)	-9.4e-05 (inactive)	0.00488 (inactive)	-8.24% (inactive)	-6.95% (inactive)
CN1CCCc2cc(C#N)c(=O)[nH]c21	492	-9.7% (inactive)	-0.4% (inactive)	108%	3.9% (inactive)	85%	-0.117 (active)	1e-05 (inactive)	0.00776 (inactive)	11.5% (inactive)	14% (inactive)
CC(C)CCNC(=O)NC(=O)CSc1nnc(-c2ccccc2F)n1N	572	0.4% (inactive)	-5.6% (inactive)	104%	-223% (inactive)	178%	-0.517 (inactive)	9.8e-05 (inactive)	0.00509 (inactive)	-9.04% (inactive)	-3.83% (inactive)
CCOC(=O)N1CCC(NC(=O)c2ccc(OC)c(CN3CC(=O)N4CCCC4C3=O)c2)CC1 (stereo not drawn)	532	-18.9% (inactive)	2.9% (inactive)	98%	-71.7% (inactive)	94.9%	-0.447 (inactive)	-4.9e-05 (inactive)	0.00582 (inactive)	13.2% (inactive)	24.9% (inactive)
CCn1c(=N)n(CC(O)COc2cccc(C)c2)c2ccccc21 (stereo not drawn)	289	-4.7% (inactive)	-15.2% (inactive)	94.9%	-9.5% (inactive)	112%	-0.517 (inactive)	4.3e-05 (inactive)	0.00395 (inactive)	-0.649% (inactive)	-11.2% (inactive)
Cc1ccc(S(=O)(=O)N2CCOCC2)cc1C(=O)Nc1ccc(-c2cn3ccsc3n2)cc1	614	-6.3% (inactive)	-3% (inactive)	113%	-29.6% (inactive)	122%	-0.462 (inactive)	-8.9e-06 (inactive)	0.00613 (inactive)	-3.48% (inactive)	-16.4% (inactive)
Cc1ccc(Nc2nc(CSc3nnnn3C)cs2)cc1	549	-15.4% (inactive)	3.7% (inactive)	79.2%	5.9% (inactive)	109%	-0.458 (inactive)	-0.000383 (inactive)	0.00561 (inactive)	-54.9% (inactive)	98.7% (active)

Reference: PubChem BioAssay
